Compound activity (PubChem BioAssay)
Shown are actives, neighbours in structure and some others; about 4.6% of the full set was active somewhere.
NLRP3 yeast inh = blocks the NALP3 inflammasome reconstituted in yeast; Yeast reconstituted NLRP3/ASC/caspase-1, beta-gal luminescence, 24 h; inhibition, % at 10 µM; 330,000 tested, 0.39% active; AID 2825;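 active = inhibition of 50% or more; inactive = inhibition below 50%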;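 also: plate controls were induced DMSO wells for no effect and uninduced yeast grown without galactose for full effect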
DSG3 Ab inh = inhibitors of pemphigus antibody binding to human desmoglein-3; 310,000 tested, 0.48% active; DSG3-coupled beads, scFv-anti-DSG3-GFP binding, flow cytometry; active compounds read low; binding (percent of control), % at 10 µM; AID 588358;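 active = binding more than 3 SD below its plate's average and above zero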;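 also: hits lower antibody fragment binding to DSG3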
NALP1 inh = inhibitors of NALP1 inflammasome in yeast | S. cerevisiae NALP1/ASC/caspase-1 growth, X-gal OD620, 72 h | inhibition, % at 10 µM | 280,000 tested, 0.61% active; in the data active = inhibition mostly above about 24%, no sharp cut-off; inactive = mostly below about 32%
ALR inh = inhibitors of human sulfhydryl oxidase ALR | P55789 | purified ALR, DTT oxidation, H2O2 HRP-luminol luminescence | inhibition, % (test concentration not listed) | 290,000 tested, 3.8% active | AID 485317;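 active = mean replicate inhibition above about 79%, with every replicate also reaching it, limit read from the data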
Target sequence (P55789 whole entry, looked up): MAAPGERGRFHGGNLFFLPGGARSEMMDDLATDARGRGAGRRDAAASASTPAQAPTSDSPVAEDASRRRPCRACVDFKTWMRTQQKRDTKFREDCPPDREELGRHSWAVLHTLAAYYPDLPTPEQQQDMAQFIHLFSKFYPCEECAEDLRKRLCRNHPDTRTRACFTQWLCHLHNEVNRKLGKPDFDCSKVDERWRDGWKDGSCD
Arrestin-AP2 inh = blocks beta-arrestin peptide binding to AP2 adaptin | inhibition, % at 10 µM | 340,000 tested, 0.31% active | FITC-arrestin peptide / GST-AP2 beads, flow cytometry; AP2 beta2 appendage carries R879A mutation;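 active = inhibition above a set limit, near 3 SD of compounds lacking own fluorescence, cut at about 54% in these data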;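 also: plate controls were DMSO wells for no effect and 5 µM unlabelled arrestin peptide for full effect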
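Measured by: flow cytometry, FL1 (488/535 nm); Material: AP2 appendage R879A on GSH beads; Evaluation: percent response; Timing: pre-incubation 12 min, peptide binding 1 h, room temperature; Also added: 50 nM FITC-arrestin peptide; Medium: PBS with 0.05% Tween 20 and 0.1% BSA.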
PolyA inh = inhibitors of polyadenylation in S. cerevisiae | 300,000 tested, 0.02% active | AID 1875 | S. cerevisiae SKY197-pL101 polyadenylation reporter, beta-gal luminescence; efflux-impaired pdr1/pdr3 knockout yeast; score 100 = 6 SD above DMSO | activity score, % at 12 µM;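 active = lowest replicate activity score at least 50, where 100 means six control SD above control mean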;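 also: yeast exposed to compound for 9 h at 30 °C; higher score means more reporter readthrough which indicates perturbed polyadenylation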
Active calls of the source: *.

`O=C(CSc1nnc(-c2ccco2)o1)c1ccc(F)c(F)c1` gave NLRP3 yeast inh 14, DSG3 Ab inh 97, NALP1 inh 6, ALR inh 28, Arrestin-AP2 inh -8 and PolyA inh 0.
For CN(C)c1ccc(C2(O)C(=O)c3ccccc3C2=O)cc1 the results were NLRP3 yeast inh 10, DSG3 Ab inh 96, NALP1 inh 42, ALR inh 30, Arrestin-AP2 inh -2 and PolyA inh 6.
Screening COc1ccc(CCNC(=O)CN(Cc2ccc(Cl)cc2)S(C)(=O)=O)cc1OC returned NLRP3 yeast inh 1, DSG3 Ab inh 111, NALP1 inh 28*, ALR inh 0, Arrestin-AP2 inh 6 and PolyA inh -2.
CCOc1cc(/C=C2/C(=N)N3C(=NC2=O)SN=C3S(C)(=O)=O)ccc1OS(=O)(=O)c1ccccc1 was read as NLRP3 yeast inh 0, DSG3 Ab inh 106, NALP1 inh 0, ALR inh 95*, Arrestin-AP2 inh -13 and PolyA inh -6.
O=C1N[C@H](C(=O)O)CS1 was read as NLRP3 yeast inh 19, ALR inh 4 and PolyA inh -10.
For CC(=O)c1cc(F)c(N2CCOCC2)cc1C the results were NLRP3 yeast inh 27, DSG3 Ab inh 101, NALP1 inh 44*, ALR inh -5, Arrestin-AP2 inh -2 and PolyA inh 18.
For N=C1/C(=C/c2ccc(-c3cccc(C(=O)O)c3)o2)C(=O)N=C2SC(CC(=O)N3CCOCC3)=NN12 the results were NLRP3 yeast inh 21, DSG3 Ab inh 104, NALP1 inh 4, ALR inh 8, Arrestin-AP2 inh -3 and PolyA inh -5.
Screening O=C(N/N=C/c1cccn1-c1cccc(C(=O)O)c1)Nc1ccccc1 returned NLRP3 yeast inh -11, DSG3 Ab inh 97, NALP1 inh 11, ALR inh 97*, Arrestin-AP2 inh 1 and PolyA inh 3.
For CCOC(=O)c1ccc2c(c1)n(CC)c(/C=C/N(C)c1ccccc1)[n+]2CC the results were NLRP3 yeast inh -2, DSG3 Ab inh 118, NALP1 inh 15, ALR inh 1, Arrestin-AP2 inh -5 and PolyA inh 5.
Screening O=[N+]([O-])c1ccc(Cl)c(/C=N/n2c(C3CCCCC3)n[nH]c2=S)c1 returned NLRP3 yeast inh 14, DSG3 Ab inh 97, NALP1 inh 18, ALR inh 99*, Arrestin-AP2 inh 0 and PolyA inh 6.
CCOc1ccc(OCCC(=O)OCC(=O)NC2CCCC2)cc1 was read as NLRP3 yeast inh 16, ALR inh 1 and Arrestin-AP2 inh -12.
For CCOC(=O)c1[nH]c2ccc(OC)cc2c1N=CN(C)C the results were NLRP3 yeast inh -10, DSG3 Ab inh 98, NALP1 inh 2, ALR inh 98*, Arrestin-AP2 inh -4 and PolyA inh 12.
COc1cc(/C=N/NC(=O)c2nc(C)cc(C)n2)ccc1O was read as NLRP3 yeast inh -1, DSG3 Ab inh 106, NALP1 inh -42, ALR inh 99*, Arrestin-AP2 inh 20 and PolyA inh 2.
Screening O=c1cc(-c2ccc(O)cc2)oc2c(C3O[C@H](CO)[C@@H](O)[C@H](O)[C@H]3O)c(O)cc(O)c12 (stereo not given in full) returned NLRP3 yeast inh 25, DSG3 Ab inh 107, ALR inh 15 and Arrestin-AP2 inh 17.
Screening COc1ccc(-c2csc(NC(=O)c3ccccc3OC)c2C(=O)O)cc1OC returned NLRP3 yeast inh 7, DSG3 Ab inh 117, NALP1 inh -9, ALR inh -2, Arrestin-AP2 inh 4 and PolyA inh 3.
CCOC(=O)N1CCN(C(=O)c2ccc(S(=O)(=O)NCc3ccco3)cc2)CC1 was read as NLRP3 yeast inh 18, DSG3 Ab inh 117, NALP1 inh -2, ALR inh 6, Arrestin-AP2 inh 2 and PolyA inh 1.
Cc1ccccc1-n1c(SCC(=O)NC2CC2)nc2ccccc2c1=O was read as DSG3 Ab inh 98.
Screening Nc1c(-c2ccccc2)c(CSc2nc3ccccc3[nH]2)nn1-c1cccc(Cl)c1 returned NLRP3 yeast inh 32, NALP1 inh 16, ALR inh 91*, Arrestin-AP2 inh 9 and PolyA inh -36.
Screening CC(=O)c1c(C)[nH]c(C(=O)OC(C)C(=O)NC2CCCCC2)c1C (stereo not given) returned DSG3 Ab inh 101.
For Cc1ccc(C)c(NC(=O)NNS(=O)(=O)c2ccc(C)c(C)c2)c1 the results were NLRP3 yeast inh 0, DSG3 Ab inh 103, NALP1 inh -5, ALR inh 85*, Arrestin-AP2 inh 3 and PolyA inh 12.
`CCCCN(C)S(=O)(=O)c1ccc(C(=O)Nc2nnc(-c3ccco3)o2)cc1` gave NLRP3 yeast inh 1, DSG3 Ab inh 96, NALP1 inh 14, ALR inh 84*, Arrestin-AP2 inh 6 and PolyA inh -2.
For O=C(CN1CCc2ccccc21)Nc1ccc2c(c1)OCO2 the results were NLRP3 yeast inh 21, DSG3 Ab inh 72*, NALP1 inh 9, ALR inh -12, Arrestin-AP2 inh 6 and PolyA inh 1.
Screening COc1ccc(NC(=S)N2CCCC(c3nc4ccc(C)cc4[nH]3)C2)c(OC)c1 (stereo not given) returned NLRP3 yeast inh 20, DSG3 Ab inh 97, NALP1 inh -7, Arrestin-AP2 inh 0 and PolyA inh 12.
Screening COc1ccc(/C=N/Nc2cc(C)nc3ccc(Br)cc23)cc1 returned NLRP3 yeast inh 42, DSG3 Ab inh 99, NALP1 inh 27, ALR inh 6, Arrestin-AP2 inh 3 and PolyA inh 3.
Screening Cc1ccc(S(=O)(=O)NNc2ccccc2)c(C)c1 returned DSG3 Ab inh 99, NALP1 inh 4, ALR inh 100* and Arrestin-AP2 inh 12.
For COc1ccc(N2Cc3cccc(C(=O)NC(C)CCc4ccco4)c3C2=O)cc1 (stereo not given) the results were NLRP3 yeast inh 5, DSG3 Ab inh 108, NALP1 inh -4, ALR inh 98*, Arrestin-AP2 inh 0 and PolyA inh 3.
`Cn1c(SCC(=O)Nc2ccccc2F)nc2c(c1=O)SCC2` gave NLRP3 yeast inh 22, DSG3 Ab inh 95, NALP1 inh 2, ALR inh 88*, Arrestin-AP2 inh 6 and PolyA inh 13.
CC(=O)c1ccc(NS(=O)(=O)c2ccc(N)cc2)cc1 was read as NLRP3 yeast inh 1, DSG3 Ab inh 105, NALP1 inh -22, ALR inh -4, Arrestin-AP2 inh 37 and PolyA inh -1.
CCn1c(C)c(C(C)=O)c(NCc2ccccc2)nc1=S was read as NLRP3 yeast inh 5, DSG3 Ab inh 134, NALP1 inh 9, ALR inh 98*, Arrestin-AP2 inh 6 and PolyA inh -2.
CCCCCCNC(=O)CC(c1ccccc1)c1cc(Br)ccc1O (stereo not given) was read as NLRP3 yeast inh 18, DSG3 Ab inh 102, NALP1 inh 8, ALR inh -3, Arrestin-AP2 inh 2 and PolyA inh -13.
For CN(C)c1cccc(C(=O)NC2CCCCCC2)c1 the results were NLRP3 yeast inh 16, DSG3 Ab inh 102, NALP1 inh 14, ALR inh 94*, Arrestin-AP2 inh -3 and PolyA inh 13.
For Cc1ccc(N2CC(C(=O)NCCC3=CCCCC3)CC2=O)cc1 (stereo not given) the results were NLRP3 yeast inh 17, DSG3 Ab inh 104, ALR inh -3, Arrestin-AP2 inh -12 and PolyA inh 19.
